Source: ChEMBL document CHEMBL4316619 (Bioorg Med Chem Lett, 2019)
The source made the active and inactive calls. The rule behind the calls is not given here.

What was measured:
[1] = test system: Influenza A virus; test: Antiviral activity against Influenza A virus A/PR/8/34 (H1N1) infected in MDCK cells assessed as fold reduction in virus titer at 10 uM measured after 48 hrs by hemagglutination assay relative to control; format: functional, A/Puerto Rico/8/1934(H1N1)
Method in brief: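 MDCK cells were infected with A/PR/8/34 (H1N1) at MOI 0.1 and incubated with compound for 48 h. Supernatant virus was then quantified by hemagglutination assay and standard TCID50 analysis. The single-concentration screen used 10 μM and reports fold reduction in titer. Dose-response runs used triplicate cultures, with percent titer decrease back-calculated from TCID50.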

[2] = test system: MDCK; test: Cytotoxicity against MDCK cells assessed as reduction in cell viability measured after 48 hrs by CellTiter Glo assay; format: cell-based, Canis lupus familiaris; details: dog
Method in brief: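 MDCK cells were incubated with compound under the conditions of the 48 h replication assay. Cytotoxicity was read with the CellTiter-Glo ATP viability assay. Follow-up viability testing used 5, 10, 50 and 100 μM.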

[3] = test system: Influenza A virus H3N2; test: Antiviral activity against Influenza A virus (A/Brisbane/10/2007(H3N2)) infected in MDCK cells assessed as reduction in virus-induced cytopathic effect measured on day 5 by Celltiter-Glo luminescence assay; format: functional, organism-based; details: 120 h
Method in brief: (§1)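 MDCK cells were infected with seasonal influenza A strains through NIAID resources and scored for protection from virus-induced cell death. Compounds were tested at four concentrations (0.8, 4, 20, 100 μM). EC50/EC90 (reduction of viral cell death) and CC50 (reduction of cell viability) were derived in μM, and SI50 = CC50/EC50.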

[4] = Cytotoxicity against MDCK cells assessed as reduction in cell viability measured on day 5 by Celltiter-Glo luminescence assay; format: cell-based, Canis lupus familiaris; details: dog, MDCK cells; method in brief: as §1
[5] = test system: Influenza A virus; test: Antiviral activity against Influenza A virus (A/California/7/2009(H1N1)) infected in MDCK cells assessed as reduction in virus-induced cytopathic effect measured on day 5 by Celltiter-Glo luminescence assay; format: functional, organism-based; details: 120 h; method in brief: as §1
[6] = test system: Influenza B virus; test: Antiviral activity against Influenza B virus (B/Brisbane/60/2008) infected in MDCK cells assessed as reduction in virus-induced cytopathic effect measured on day 5 by Celltiter-Glo luminescence assay; format: functional, organism-based
[7] = molecular target: Non-structural protein 1 (Influenza A virus (strain A/Puerto Rico/8/1934 H1N1)) (UniProt P03496); test: Inhibition of Influenza A virus A/PR/8/34 (H1N1) NS1 expressed in 293 cells assessed as increase in poly(I:C)-induced IFN-beta reporter activity treated 16 hrs […] measured after 24 hrs by luciferase reporter gene assay; format: cell-based; details: Influenza A virus (A/Puerto Rico/8/1934(H1N1))
Chain of Non-structural protein 1 (Influenza A virus (strain A/Puerto Rico/8/1934 H1N1)) (P03496 whole entry): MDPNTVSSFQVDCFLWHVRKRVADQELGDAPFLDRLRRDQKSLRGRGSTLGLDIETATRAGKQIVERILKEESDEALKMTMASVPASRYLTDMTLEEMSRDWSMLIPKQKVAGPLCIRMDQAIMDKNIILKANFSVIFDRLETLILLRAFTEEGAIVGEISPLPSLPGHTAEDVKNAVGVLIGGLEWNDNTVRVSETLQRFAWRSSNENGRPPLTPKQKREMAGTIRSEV
Method in brief: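 293 cells co-transfected with a human IFN-β promoter-driven firefly luciferase reporter and NS1 expression constructs. At 16 h post-transfection, poly(I:C) 50 μg/mL plus compound (20 μM) or 1% DMSO added for a further 24 h; luciferase read by luminometer. Untransfected cells serve as baseline.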

[8] = Aqueous kinetic solubility of the compound; format: physicochemical; details: buffer
[9] = test system: Influenza A virus; test: Effect on NS1 protein expression in Influenza A virus A/PR/8/34 (H1N1) infected in MDCK cells at 20 uM by Western blot analysis; format: functional, organism-based; details: A/Puerto Rico/8/1934(H1N1)
Method in brief: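 MDCK cells, uninfected or infected with A/PR/8/34, treated with DMSO or compound at 20 μM. NS1 protein detected by Western blot, with α-tubulin as loading control.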

[10] = Stability of the compound in mouse liver microsomes assessed as parent compound remaining measured after 30 mins; format: ADME, Microsome; details: read-out: Stability
Method in brief: (§2)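 Mouse liver microsomes; percent parent compound remaining measured at 0, 15 and 30 min.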

[11] = molecular target: Non-structural protein 1 (Influenza A virus (strain A/Puerto Rico/8/1934 H1N1)) (UniProt P03496); test: Inhibition of NS1 in Influenza A virus A/PR/8/34 (H1N1) infected in MDCK cells assessed as restoration of protein-induced reduction in IFN-beta mRNA expression at 20 uM measured after 6 hrs by RT-PCR analysis; format: cell-based; details: Influenza A virus (A/Puerto Rico/8/1934(H1N1))
Method in brief: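 MDCK cells infected with A/PR/8/34 at MOI 2 and incubated 6 h with compound at 20 μM. Cells harvested; IFN-β and β-actin mRNA detected by RT-PCR. Poly(I:C) lane serves as positive control for IFN-β induction.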

[12] = test system: Saccharomyces cerevisiae; test: Effect on growth of Yeast 9526-6-2 harboring pYES at 50 uM measured up to 60 hrs; format: organism-based; details: in vivo
Method in brief: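 Control yeast carrying empty pYES and NS1-expressing NS1-pYES strain grown with DMSO or compound at 50 μM. Growth measured as OD600 at 22, 42 and 60 h.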

[13] = Stability of the compound in mouse liver microsomes assessed as parent compound remaining measured after 15 mins; format: ADME, Microsome; details: read-out: Stability; method in brief: as §2
[14] = molecular target: Luciferin 4-monooxygenase (Photinus pyralis) (UniProt P08659); test: Effect on firefly luciferase activity expressed in 293 cells at 50 uM by luminescence assay; format: cell-based
Chain of Luciferin 4-monooxygenase (Photinus pyralis) (P08659 whole entry): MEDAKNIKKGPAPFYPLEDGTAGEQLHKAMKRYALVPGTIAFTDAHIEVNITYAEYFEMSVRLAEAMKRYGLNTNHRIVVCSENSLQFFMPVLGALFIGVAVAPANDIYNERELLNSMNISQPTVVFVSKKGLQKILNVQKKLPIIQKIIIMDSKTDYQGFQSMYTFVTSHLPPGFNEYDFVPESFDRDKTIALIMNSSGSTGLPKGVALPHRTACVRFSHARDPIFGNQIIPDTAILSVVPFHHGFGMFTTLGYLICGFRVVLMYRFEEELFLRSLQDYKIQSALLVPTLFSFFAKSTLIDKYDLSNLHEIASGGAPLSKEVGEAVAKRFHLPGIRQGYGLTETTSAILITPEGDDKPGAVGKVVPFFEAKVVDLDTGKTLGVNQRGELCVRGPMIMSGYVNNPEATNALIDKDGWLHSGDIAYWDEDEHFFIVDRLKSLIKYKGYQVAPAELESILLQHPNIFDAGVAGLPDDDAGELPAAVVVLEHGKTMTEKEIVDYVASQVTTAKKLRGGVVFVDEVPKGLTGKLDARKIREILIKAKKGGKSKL

[15] = Stability of the compound in mouse liver microsomes assessed as parent compound remaining measured immediately; format: ADME, Microsome; details: read-out: Stability; method in brief: as §2

| Structure (SMILES) | fold change (FC) [1] | Activity [2] | further results |
| --- | --- | --- | --- |
| COc1cccc(-n2nc(C)c3c(-c4ccc(O)c(OC)c4)ccnc32)c1 | 0 | Non-Toxic |  |
| COc1cc(-c2c(C#N)c(N)nc3c2c(C)nn3-c2ccccc2)ccc1O | 32 | Non-Toxic |  |
| COc1cc(-c2c(C#N)c(O)nc3c2c(C)nn3-c2ccccc2)ccc1O | 16 | Non-Toxic |  |
| COc1cc(-c2c(C#N)c(O)nc3c2c(C)nn3-c2ccccc2)cc(OC)c1OC | 16 | Non-Toxic |  |
| COc1ccc(-c2c(C#N)c(N)nc3c2c(C)nn3-c2ccc(C)cc2)cc1OC | 0 | Non-Toxic |  |
| COc1cc(-c2c3c(C)nn(-c4ccccc4)c3nc3[nH]c(=O)[nH]c(=O)c23)ccc1O | 2 | Non-Toxic |  |
| COc1cc(-c2c(C#N)c(N)nc3c2c(C)nn3-c2ccc(Cl)cc2)cc(OC)c1OC | 0 | Non-Toxic |  |
| COc1ccc(-n2nc(C)c3c(-c4ccc(O)c(OC)c4)ccnc32)cc1 | 32 | Non-Toxic |  |
| COc1ccc(-c2c(C#N)c(O)nc3c2c(C)nn3-c2ccccc2)cc1OC | 2 | Non-Toxic |  |
| COc1cccc(-c2ccnc3c2c(C)nn3-c2ccc(F)cc2)c1 | 4 | Toxic |  |
| COc1cc(-c2c(C#N)c(N)nc3c2c(C)nn3-c2ccc(F)cc2)cc(OC)c1OC | 0 | Non-Toxic | EC50 [3]: > 50 µM; EC90 [3]: > 50 µM; CC50 at 5 day [4]: 0.87 to 6 µM; EC50 [5]: 18.3 µM; EC90 [5]: 42.4 µM; Activity [6]: inactive |
| COc1ccc(-c2c(C#N)c(N)nc3c2c(C)nn3-c2ccccc2)cc1OC | 2 | Non-Toxic |  |
| NC(=O)c1ncn([C@@H]2O[C@H](CO)[C@@H](O)[C@H]2O)n1 [RIBAVIRIN] |  |  | EC50 [3]: 28.8 µM; EC90 [3]: 34.9 µM; EC50 [5]: 2.2 µM; EC90 [5]: 3.5 µM |
| COc1cc(-c2c3c(C)nn(-c4ccccc4)c3nc3[nH]c(=O)[nH]c(=O)c23)cc(OC)c1O | 4 | Non-Toxic |  |
| Cc1nn(-c2ccc(F)cc2)c2nc(N)c(C#N)c(-c3ccc(O)c(O)c3)c12 | 16 | Non-Toxic |  |
| COc1cc(-c2c(C#N)c(N)nc3c2c(C)nn3-c2ccc(Cl)cc2)ccc1O | 32 | Non-Toxic |  |
| COc1ccc(-c2c(C#N)c(N)nc3c2c(C)nn3-c2ccc(F)cc2)cc1OC | 2 | Non-Toxic |  |
| COc1ccc(-c2c(C#N)c(O)nc3c2c(C)nn3-c2ccc(F)cc2)cc1OC | 0 | Non-Toxic |  |
| COc1ccc(-c2c(C#N)c(N)nc3c2c(C)nn3-c2ccc(Cl)cc2)cc1OC | 0 | Non-Toxic |  |

| Structure (SMILES) | fold change (FC) [1] | Activity [2] | further results |
| --- | --- | --- | --- |
| Cc1ccc(-n2nc(C)c3c(-c4ccc(O)c(O)c4)c(C#N)c(N)nc32)cc1C | 256 | Non-Toxic | inhibition [7]: Active; Kinetic_solubility [8]: 11.6 µM; Activity [9]: inactive; remaining at 0.5 h [10]: 64%; inhibition [11]: Active; EC50 [3]: > 50 µM; EC90 [3]: > 50 µM; CC50 at 5 day [4]: 24.5 to 39.3 µM; Activity [12]: Non-Toxic; remaining at 0.25 h [13]: 78%; EC50 [5]: 1.2 µM; EC90 [5]: 3.4 µM; Activity [14]: inactive; Activity [6]: inactive; remaining at 0 min [15]: 100% |
| Cc1ccc(-n2nc(C)c3c(-c4ccc(O)c(O)c4)c(C#N)c(N)nc32)cc1 | 64 | Non-Toxic |  |
| COc1cc(-c2c(C(=O)O)cnc3c2c(C)nn3-c2ccc(F)cc2)ccc1O | 4 | Non-Toxic |  |
| O=C(NCCCc1ccccc1)c1ccccc1O |  |  | inhibition [11]: Active |
| COc1cc(-c2c(C#N)c(N)nc3c2c(C)nn3-c2ccc(C)c(C)c2)cc(OC)c1OC | 0 | Non-Toxic |  |
| COc1ccc(-c2c3c(C)nn(-c4ccccc4)c3nc3[nH]c(=O)[nH]c(=O)c23)cc1OC | 4 | Non-Toxic |  |
| COc1cc(-c2ccnc3c2c(C)nn3-c2ccc(F)cc2)ccc1O | 2 | Non-Toxic |  |
| COc1cc(-c2ccnc3c2c(C)nn3-c2cccc(F)c2)ccc1O | 0 | Non-Toxic |  |
| COc1cc(-c2ccnc3c2c(C)nn3-c2ccccc2)ccc1O | 2 | Non-Toxic |  |
| COc1cc(-c2c(C#N)c(N)nc3c2c(C)nn3-c2ccc(C)cc2)ccc1O | 4 | Non-Toxic |  |
| Cc1nn(-c2ccccc2)c2nc3[nH]c(=O)[nH]c(=O)c3c(-c3ccc4c(c3)OCO4)c12 | 4 | Non-Toxic |  |
| CCOC(=O)c1cnc2c(c(C)nn2-c2ccc(F)cc2)c1-c1ccc(O)c(OC)c1 | 16 | Non-Toxic |  |
| COc1cc(-c2c(C#N)c(N)nc3c2c(C)nn3-c2ccc(C)cc2)cc(OC)c1OC | 32 | Non-Toxic |  |
| COc1cc(-c2c(C#N)c(N)nc3c2c(C)nn3-c2ccccc2)cc(OC)c1OC | 16 | Non-Toxic |  |
| COc1ccc(-c2c3c(C)nn(-c4ccccc4)c3nc3[nH]c(=O)[nH]c(=O)c23)cc1O | 2 | Non-Toxic |  |
| COc1ccc(-c2ccnc3c2c(C)nn3-c2ccc(F)cc2)cc1OC | 2 | Non-Toxic |  |
| COc1cc(-c2c(C#N)c(N)nc3c2c(C)nn3-c2ccc(C)c(C)c2)ccc1O | 4 | Non-Toxic |  |
| Cc1nn(-c2ccccc2)c2nc(N)c(C#N)c(-c3ccc(O)c(O)c3)c12 | 32 | Non-Toxic |  |
